pIC50: −log10 of the molar value. Activity calls are given as the source filed them. The calls are words filed in the database; no cut-off is given here.
The compounds below were run on Rattus norvegicus (assay: Cardioprotective activity in Langendorff perfused Wistar rat assessed as rate pressure product at 1 mg/kg, ip recorded after 30 mins of global ischemia followed by 120 mins of reperfusion). Conditions: route intraperitoneal.
Assay type: functional
Outline: (§1)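 Adult male Wistar rats (260-350 g) given the compound ip in DMSO (40 mg/kg; cromakalim 1 mg/kg), then after 2 h anaesthetised with pentobarbital (100 mg/kg ip) and heparinized (100 UI ip). Hearts on Langendorff apparatus with an LV balloon (end-diastolic 5-10 mmHg). 30 min equilibration, 30 min global no-flow ischemia, 120 min reperfusion. RPP at 120 min expressed as % of preischemic RPP.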
`CC1(C)Oc2ccc(C#N)cc2C(N2CCCC2=O)C1O` (stereo unspecified) [CROMAKALIM] showed an Activity of 94%.

These compounds were tested on Rattus norvegicus (assay: Cardioprotective activity in Langendorff perfused Wistar rat assessed as rate pressure product at 40 mg/kg, ip recorded after 30 mins of ischemia followed by 120 mins of reperfusion in presence of 5-hydroxydecanoic acid). Conditions: not given.
Assay type: functional, organism-based
Design: dose 40 mg/kg
Outline: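 In this series the mito-KATP blocker 5-hydroxydecanoic acid (10 mg/kg, in water) was given 20 min before the ip compound (40 mg/kg). The Langendorff protocol was then run: 30 min global ischemia, 120 min reperfusion. RPP at 120 min expressed as % of preischemic value.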
`CC1(C)CC2(CN(Cc3ccc(NS(C)(=O)=O)cc3)C(=O)CO2)c2cc(Br)ccc2O1` (racemic) was tested, and the Activity was “inactive”.
`CC(=O)Nc1ccc(CN2CC3(CC(C)(C)Oc4ccccc43)OCC2=O)cc1` (racemic) was tested, and the Activity was “inactive”.
`CC1(C)CC2(CN(Cc3ccc(NS(C)(=O)=O)cc3)CCO2)c2cc(Br)ccc2O1` (racemic) was tested, and the Activity was “inactive”.
For `CC1(C)CC2(CN(Cc3ccccc3)CCO2)c2ccccc2O1` (racemic), the Activity was “inactive”.
In the case of `CC1(C)Oc2ccc(C#N)cc2C(N2CCCC2=O)C1O` (stereo unspecified) [CROMAKALIM], the Activity was “inactive”.
With `CC1=Nc2ccc(Cl)cc2S(=O)(=O)N1` [DIAZOXIDE] the Activity was “inactive”.

What follows are compounds tested on Aorta (assay: Vasorelaxation activity in Wistar rat thoracic aortic ring assessed as inhibition of KCl-induced contraction at 100 uM relative to KCl). Conditions: not given.
Assay type: functional
Outline: (§2)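 Endothelium-denuded rat aortic rings recorded isometrically, equilibrated 60 min. Denudation checked with ACh (10 µM) on KCl (20 mM) tone; rings relaxing ≥10% discarded. Rings contracted with 20 mM KCl, then given 3-fold cumulative concentrations from 10 nM to 100 µM.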
With `CC(=O)Nc1ccc(CN2CCOC3(C2)CC(C)(C)Oc2ccccc23)cc1` (racemic) the Emax at 100 µM was 76.6%.
`CC(=O)Nc1ccc(CN2CC3(CC(C)(C)Oc4ccc(Br)cc43)OCC2=O)cc1` (racemic) was tested, and the Emax at 100 µM was 69.7%.
For `CC1(C)CC2(CN(Cc3ccc(NS(C)(=O)=O)cc3)C(=O)CO2)c2cc(Br)ccc2O1` (racemic), the Emax at 100 µM was 86.8%.
`CC(=O)Nc1ccc(CN2CC3(CC(C)(C)Oc4ccccc43)OCC2=O)cc1` (racemic) gave an Emax at 100 µM of 56.5%.
`CC(=O)Nc1ccc(CN2CCOC3(C2)CC(C)(C)Oc2ccc(Br)cc23)cc1` (racemic) gave an Emax at 100 µM of 99.8%.
For `CC1(C)CC2(CN(Cc3ccc(NS(C)(=O)=O)cc3)CCO2)c2cc(Br)ccc2O1` (racemic), the Emax at 100 µM was 98.1%.
`CC1(C)CC2(CN(Cc3ccccc3)C(=O)CO2)c2cc(Br)ccc2O1` (racemic) was tested, and the Emax at 100 µM was 65.8%.
`COc1ccc(CN2CCOC3(C2)CC(C)(C)Oc2ccc(Br)cc23)cc1` (racemic) showed an Emax at 100 µM of 61.6%.
Work on `CC1(C)CC2(CN(Cc3ccc(Br)cc3)C(=O)CO2)c2ccccc2O1` (racemic) yielded an Emax at 100 µM of 89.2%.
With `COc1ccc(CN2CC3(CC(C)(C)Oc4ccc(Br)cc43)OCC2=O)cc1` (racemic) the Emax at 100 µM was 91.8%.
`CC1(C)CC2(CN(Cc3ccc(C(F)(F)F)cc3)CCO2)c2cc(Br)ccc2O1` (racemic) showed an Emax at 100 µM of 57.8%.
`CC1(C)CC2(CN(Cc3ccc(NS(C)(=O)=O)cc3)CCO2)c2ccccc2O1` (racemic) gave an Emax at 100 µM of 80.6%.
With `CC1(C)CC2(CN(Cc3ccc(N)cc3)C(=O)CO2)c2ccccc2O1` (racemic) the Emax at 100 µM was 12.5%.
Work on `CC1(C)CC2(CN(Cc3ccc(NS(C)(=O)=O)cc3)C(=O)CO2)c2ccccc2O1` (racemic) yielded an Emax at 100 µM of 98%.
Work on `CC1(C)CC2(CN(Cc3ccccc3)CCO2)c2ccccc2O1` (racemic) yielded an Emax at 100 µM of 85.9%.
`CC1(C)CC2(CN(Cc3ccc(C(F)(F)F)cc3)C(=O)CO2)c2ccccc2O1` (racemic) showed an Emax at 100 µM of 101%.
Work on `CC1(C)CC2(CN(Cc3ccc(N)cc3)CCO2)c2ccccc2O1` (racemic) yielded an Emax at 100 µM of 52.3%.
`CC1(C)CC2(CN(Cc3ccccc3)C(=O)CO2)c2ccccc2O1` (racemic) showed an Emax at 100 µM of 55.3%.
Compound `CC1(C)CC2(CN(Cc3ccc(C(F)(F)F)cc3)CCO2)c2ccccc2O1` (racemic) has an Emax at 100 µM of 59.9%.

The compounds below were run on Rattus norvegicus (assay: Hypotensive activity in normotensive Wistar rat assessed as systolic blood pressure at 1 mg/kg, ip after 90 mins). Conditions: Artery.
Assay type: functional, organism-based
Design: dose 1 mg/kg
Outline: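 Male 10-week-old normotensive Wistar rats (250 g), heparinized (100 UI ip) and anaesthetised with pentobarbital (60 mg/kg). Tail warmed 20 min under IR lamp, basal systolic pressure taken by tail-cuff. Cromakalim given ip at 1 mg/kg, groups of five. Systolic pressure recorded every 30 min for 90 min, as % of basal.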
With `CC1(C)Oc2ccc(C#N)cc2C(N2CCCC2=O)C1O` (stereo unspecified) [CROMAKALIM] the Activity was “Active”.

The compounds below were run on Aorta (assay: Vasorelaxation activity in Wistar rat thoracic aortic ring assessed as inhibition of KCl-induced contraction). Conditions: not given.
Assay type: functional, tissue-based
Outline: as §2
`CC1(C)CC2(CN(Cc3ccccc3)C(=O)CO2)c2cc(Br)ccc2O1` (racemic) gave a pIC50 of 4.84.
With `COc1ccc(CN2CCOC3(C2)CC(C)(C)Oc2ccc(Br)cc23)cc1` (racemic) the pIC50 was 4.46.
In the case of `CC1(C)CC2(CN(Cc3ccc(Br)cc3)C(=O)CO2)c2ccccc2O1` (racemic), the pIC50 was 5.31.
With `COc1ccc(CN2CC3(CC(C)(C)Oc4ccc(Br)cc43)OCC2=O)cc1` (racemic) the pIC50 was 5.52.
For `CC1(C)CC2(CN(Cc3ccc(C(F)(F)F)cc3)CCO2)c2cc(Br)ccc2O1` (racemic), the pIC50 was 4.75.
`CC1(C)CC2(CN(Cc3ccc(NS(C)(=O)=O)cc3)CCO2)c2ccccc2O1` (racemic) gave a pIC50 of 4.81.
`CC1(C)CC2(CN(Cc3ccc(NS(C)(=O)=O)cc3)C(=O)CO2)c2ccccc2O1` (racemic) was tested, and the pIC50 was 5.53.
`CC1(C)CC2(CN(Cc3ccccc3)CCO2)c2ccccc2O1` (racemic) showed a pIC50 of 5.17.
With `CC1(C)CC2(CN(Cc3ccc(C(F)(F)F)cc3)C(=O)CO2)c2ccccc2O1` (racemic) the pIC50 was 5.15.
With `CC1(C)CC2(CN(Cc3ccc(N)cc3)CCO2)c2ccccc2O1` (racemic) the pIC50 was 4.55.
`CC1(C)CC2(CN(Cc3ccccc3)C(=O)CO2)c2ccccc2O1` (racemic) was tested, and the pIC50 was 4.55.
In the case of `CC1(C)CC2(CN(Cc3ccc(C(F)(F)F)cc3)CCO2)c2ccccc2O1` (racemic), the pIC50 was 4.64.

What follows are compounds tested on Rattus norvegicus (assay: Antiischemic activity in Langendorff perfused Wistar rat assessed as ratio of ischemic area to total area at 40 mg/kg, ip). Conditions: route intraperitoneal.
Assay type: functional
`CC1(C)CC2(CN(Cc3ccccc3)C(=O)CO2)c2cc(Br)ccc2O1` (racemic) showed a Ratio of 43%.
`COc1ccc(CN2CCOC3(C2)CC(C)(C)Oc2ccc(Br)cc23)cc1` (racemic) was tested, and the Ratio was 10%.
In the case of `CC1(C)CC2(CN(Cc3ccc(Br)cc3)C(=O)CO2)c2ccccc2O1` (racemic), the Ratio was 23%.
Compound `COc1ccc(CN2CC3(CC(C)(C)Oc4ccc(Br)cc43)OCC2=O)cc1` (racemic) has a Ratio of 16%.
With `CC1(C)CC2(CN(Cc3ccc(C(F)(F)F)cc3)CCO2)c2cc(Br)ccc2O1` (racemic) the Ratio was 5%.
Compound `CC1(C)CC2(CN(Cc3ccc(NS(C)(=O)=O)cc3)CCO2)c2ccccc2O1` (racemic) has a Ratio of 35%.
In the case of `CC1(C)CC2(CN(Cc3ccc(N)cc3)C(=O)CO2)c2ccccc2O1` (racemic), the Ratio was 19%.
`CC1(C)CC2(CN(Cc3ccc(NS(C)(=O)=O)cc3)C(=O)CO2)c2ccccc2O1` (racemic) gave a Ratio of 23%.
In the case of `CC1(C)CC2(CN(Cc3ccccc3)CCO2)c2ccccc2O1` (racemic), the Ratio was 18%.
With `CC1(C)CC2(CN(Cc3ccc(C(F)(F)F)cc3)C(=O)CO2)c2ccccc2O1` (racemic) the Ratio was 53%.
`CC1(C)CC2(CN(Cc3ccc(N)cc3)CCO2)c2ccccc2O1` (racemic) was tested, and the Ratio was 25%.
`CC1(C)CC2(CN(Cc3ccccc3)C(=O)CO2)c2ccccc2O1` (racemic) showed a Ratio of 33%.
`CC1(C)CC2(CN(Cc3ccc(C(F)(F)F)cc3)CCO2)c2ccccc2O1` (racemic) gave a Ratio of 31%.
With `CC1=Nc2ccc(Cl)cc2S(=O)(=O)N1` [DIAZOXIDE] the Ratio was 28%.

These compounds were tested on Rattus norvegicus (assay: Cardioprotective activity in Langendorff perfused Wistar rat assessed as rate pressure product at 40 mg/kg, ip recorded after 30 mins of global ischemia followed by 120 mins of reperfusion). Conditions: route intraperitoneal.
Assay type: functional
Outline: as §1
For `CC1(C)CC2(CN(Cc3ccccc3)C(=O)CO2)c2cc(Br)ccc2O1` (racemic), the Activity was 37%.
Compound `COc1ccc(CN2CCOC3(C2)CC(C)(C)Oc2ccc(Br)cc23)cc1` (racemic) has an Activity of 60%.
`CC1(C)CC2(CN(Cc3ccc(Br)cc3)C(=O)CO2)c2ccccc2O1` (racemic) gave an Activity of 80%.
With `COc1ccc(CN2CC3(CC(C)(C)Oc4ccc(Br)cc43)OCC2=O)cc1` (racemic) the Activity was 76%.
For `CC1(C)CC2(CN(Cc3ccc(C(F)(F)F)cc3)CCO2)c2cc(Br)ccc2O1` (racemic), the Activity was 84%.
In the case of `CC1(C)CC2(CN(Cc3ccc(NS(C)(=O)=O)cc3)CCO2)c2ccccc2O1` (racemic), the Activity was 23%.
`CC1(C)CC2(CN(Cc3ccc(N)cc3)C(=O)CO2)c2ccccc2O1` (racemic) showed an Activity of 53%.
In the case of `CC1(C)CC2(CN(Cc3ccc(NS(C)(=O)=O)cc3)C(=O)CO2)c2ccccc2O1` (racemic), the Activity was 70%.
In the case of `CC1(C)CC2(CN(Cc3ccccc3)CCO2)c2ccccc2O1` (racemic), the Activity was 77%.
`CC1(C)CC2(CN(Cc3ccc(C(F)(F)F)cc3)C(=O)CO2)c2ccccc2O1` (racemic) showed an Activity of 2%.
`CC1(C)CC2(CN(Cc3ccc(N)cc3)CCO2)c2ccccc2O1` (racemic) showed an Activity of 58%.
Compound `CC1(C)CC2(CN(Cc3ccccc3)C(=O)CO2)c2ccccc2O1` (racemic) has an Activity of 35%.
Work on `CC1(C)CC2(CN(Cc3ccc(C(F)(F)F)cc3)CCO2)c2ccccc2O1` (racemic) yielded an Activity of 34%.
